In ChEMBL document CHEMBL2146367, “Novel fluorescent ceramide derivatives for probing ceramidase substrate specificity” (Bioorg Med Chem, 2012):
Active and inactive are the calls of the source. The rule behind the calls is not given here.

Key:
[1] = molecular target: Neutral ceramidase (Homo sapiens) (UniProt Q9NR71); assay: Activity of human recombinant neutral ceramidase assessed as hydrolysis at 20 uM after 60 mins by TLC-based fluorescence imaging; parameters: scale not given: the % may be the effect or the level left
Sequence of Neutral ceramidase (Homo sapiens) (Q9NR71 whole entry): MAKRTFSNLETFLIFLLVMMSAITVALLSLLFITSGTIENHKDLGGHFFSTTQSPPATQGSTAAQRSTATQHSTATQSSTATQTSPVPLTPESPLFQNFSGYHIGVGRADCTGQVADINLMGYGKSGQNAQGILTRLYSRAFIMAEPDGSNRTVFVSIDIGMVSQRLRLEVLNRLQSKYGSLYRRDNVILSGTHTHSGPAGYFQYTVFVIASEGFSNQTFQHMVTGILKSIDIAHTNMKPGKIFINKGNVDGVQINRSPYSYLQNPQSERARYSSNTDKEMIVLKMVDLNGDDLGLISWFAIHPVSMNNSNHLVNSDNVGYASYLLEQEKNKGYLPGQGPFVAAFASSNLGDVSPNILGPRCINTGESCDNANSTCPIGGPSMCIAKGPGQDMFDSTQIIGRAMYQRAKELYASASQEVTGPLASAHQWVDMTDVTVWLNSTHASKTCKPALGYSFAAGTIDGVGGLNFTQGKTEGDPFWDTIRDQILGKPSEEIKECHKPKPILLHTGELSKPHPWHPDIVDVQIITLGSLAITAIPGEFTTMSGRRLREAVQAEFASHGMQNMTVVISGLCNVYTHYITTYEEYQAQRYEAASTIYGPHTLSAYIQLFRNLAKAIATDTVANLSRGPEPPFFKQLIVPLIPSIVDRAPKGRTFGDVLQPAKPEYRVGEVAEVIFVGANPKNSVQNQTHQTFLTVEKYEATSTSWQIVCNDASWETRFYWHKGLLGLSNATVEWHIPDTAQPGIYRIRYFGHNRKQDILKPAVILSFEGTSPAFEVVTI
In short: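 Recombinant human nCDase at 20 ng/mL final, with substrate at 20 µM final, in 200 mM sodium acetate pH 7.0, 200 mM NaCl, 0.1% Triton X-100. Incubated 60 min at 37 °C. Stopped with chloroform/methanol 2:1 and centrifuged 2 min at 10,000 rpm; organic layer run on TLC. Percent hydrolysis from imaged fluorescence of product versus substrate; mean ± SD, n=3.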

[2] = molecular target: T1, Acid ceramidase (Homo sapiens) (UniProt Q13510); assay: Activity of human recombinant acid ceramidase expressed in baculovirus infected Sf9 cells assessed as hydrolysis at 20 uM after 150 mins by TLC-based fluorescence imaging; parameters: scale not given: the % may be the effect or the level left
T1 sequence (whole entry): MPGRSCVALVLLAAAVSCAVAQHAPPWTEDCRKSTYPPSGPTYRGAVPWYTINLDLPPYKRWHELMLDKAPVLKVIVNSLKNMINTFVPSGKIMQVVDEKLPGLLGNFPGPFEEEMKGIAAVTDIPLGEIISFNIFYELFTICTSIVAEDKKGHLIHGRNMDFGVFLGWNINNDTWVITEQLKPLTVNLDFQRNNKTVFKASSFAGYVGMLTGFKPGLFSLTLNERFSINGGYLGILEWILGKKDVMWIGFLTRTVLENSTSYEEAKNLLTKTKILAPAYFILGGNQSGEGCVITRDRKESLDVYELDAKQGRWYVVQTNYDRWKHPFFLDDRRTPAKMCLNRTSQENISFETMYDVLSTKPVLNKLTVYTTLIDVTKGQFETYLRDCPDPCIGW
In short: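 Micellar assay with insect-cell-expressed human aCDase in 200 mM sodium acetate pH 4.5, 200 mM NaCl, 0.1% Triton X-100. Substrate at 20 µM final, 150 min at 37 °C. Quenched with chloroform/methanol 2:1, organic layer separated on silica TLC. Spots imaged at ex 550/em 600 nm (Nile Red) or ex 430/em 550 nm (NBD). Percent cleavage taken from cleaved/(cleaved+uncleaved) fluorescence; mean ± SD, n=3.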

Tachypleus tridentatus = assay: Activity of japanese horseshoe crab acid ceramidase after 30 mins by TLC-based fluorescence imaging
[3] = molecular target: T1, Acid ceramidase (Homo sapiens); assay: Activity of human recombinant acid ceramidase expressed in baculovirus infected Sf9 cells assessed as hydrolysis at 80 uM after 150 mins by TLC-based fluorescence imaging in presence of B-13
In short: (§1)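 Inhibition runs used 30 µg/mL aCDase with inhibitor at 50 µM, in pH 4.5 sodium acetate buffer with 200 mM NaCl and 0.1% Triton X-100. Substrate set per compound at 80, 55 or 160 µM; DMSO <5%. Incubated 150 min at 37 °C, then extracted and run on TLC with fluorescence imaging. Activity expressed relative to an inhibitor-free control; mean ± SD of three experiments, with significance by p value.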

[4] = molecular target: T1, Acid ceramidase (Homo sapiens); assay: Activity of human recombinant acid ceramidase expressed in baculovirus infected Sf9 cells assessed as hydrolysis at 80 uM after 150 mins by TLC-based fluorescence imaging in presence of DP-24a; in short: as §1
[5] = molecular target: T1, Acid ceramidase (Homo sapiens); assay: Activity of human recombinant acid ceramidase expressed in baculovirus infected Sf9 cells assessed as hydrolysis at 160 uM after 150 mins by TLC-based fluorescence imaging in presence of B-13; in short: as §1
[6] = molecular target: T1, Acid ceramidase (Homo sapiens); assay: Activity of human recombinant acid ceramidase expressed in baculovirus infected Sf9 cells assessed as hydrolysis at 160 uM after 150 mins by TLC-based fluorescence imaging in presence of DP-24a; in short: as §1
[7] = molecular target: T1, Acid ceramidase (Homo sapiens); assay: Activity of human recombinant acid ceramidase expressed in baculovirus infected Sf9 cells assessed as hydrolysis at 55 uM after 150 mins by TLC-based fluorescence imaging in presence of B-13; in short: as §1
[8] = molecular target: T1, Acid ceramidase (Homo sapiens); assay: Activity of human recombinant acid ceramidase expressed in baculovirus infected Sf9 cells assessed as hydrolysis at 55 uM after 150 mins by TLC-based fluorescence imaging in presence of DP-24a; in short: as §1

Activity [1] | Activity [2] | Km (Tachypleus tridentatus) | Vmax (Tachypleus tridentatus) | Activity [3] | Activity [4] | Activity [5] | Activity [6] | Activity [7] | Activity [8] | SMILES
9.9% | 9.9% | 59 µM | 0.8 pmol/min | inactive | inactive |  |  |  |  | CCCCCCCCCCCCC/C=C/[C@@H](O)[C@H](CO)NC(=O)CCCCCCCCCCCNc1ccc([N+](=O)[O-])c2nonc12
6.2% | 5.6% |  |  |  |  | inactive | inactive |  |  | CCCCCCCCCCCCCCCC(=O)N[C@@H](CO)[C@H](O)/C=C/CCCCCCCCCNc1ccc([N+](=O)[O-])c2nonc12
3.9% | 6.3% |  |  |  |  |  |  | inactive | inactive | CCCCCCCCCCCCCCCC(=O)N[C@@H](CO)[C@H](O)/C=C/CCCCCCCCCOc1ccc2c(=O)cc3oc4cc(N(CC)CC)ccc4nc-3c2c1
3.3% | 6.1% |  |  | inactive | inactive |  |  |  |  | CCCCCCCCCCCCC/C=C/[C@@H](O)[C@H](CO)NC(=O)CCCCCCCCCCCOc1ccc2c(=O)cc3oc4cc(N(CC)CC)ccc4nc-3c2c1
